Measured values reported in publication PMC3563353 (Bioconjugate chemistry, 2012).
Entries after “also recorded” stand apart in the source; their conditions may differ.

Legend:
MC4R = details: cell lines engineered to overexpress MC4R; cited from earlier work
MC5R = details: cell lines engineered to overexpress MC5R; cited from earlier work
A375/MC1R cells = assay: In vitro MC1R probe uptake study by fluorescence microscopy, A375/MC1R cells; format: cell-based, human; details: 10 minute pre-incubation with 2 μM NDP-α-MSH before probe
Summary of the method: (§1)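 Cy5-conjugated MC1R ligand probe at 15 nM in medium, on live cells (1 × 10^4/well) grown 16 h on glass coverslips. Cells: A375/MC1R (stable hMC1R transfectant, 300 μg/ml G418) or melanotic B16F10-Luc; DMEM, 10% FBS, 37°C, 5% CO2. Imaged by fluorescence microscopy from 40 s to 15 min. For blocking, 10 min pre-incubation with 2 μM NDP-α-MSH.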

B16F10 cells = assay: In vitro MC1R probe uptake study by fluorescence microscopy, B16F10 cells; format: cell-based, mouse
Summary of the method: as §1

[1] = test system: A375/MC1R and A375 xenograft tumors; assay: In vivo fluorescence imaging of bilateral A375 / A375/MC1R xenograft tumors; design: species or system nu/nu mice; details: p<0.05
B16F10 xenograft tumors = format: in vivo, nu/nu mice; details: 3 nmol/kg i.v., melanotic B16F10 xenograft

## 4-phenylbutyryl-His-DPhe-Arg-Trp-Gly-Lys
MC4R
  affinity for MC4R (in words): high nanomolar
MC5R
  affinity for MC5R (in words): high nanomolar

## CCN1C(=CC=CC=CC2=[N+](CCCCCC(=O)NCCN3C(=O)CC(SCCC(=O)NCCCC[C@H](NC(=O)CNC(=O)[C@H](Cc4c[nH]c5ccccc45)NC(=O)[C@H](CCCNC(=N)N)NC(=O)[C@@H](Cc4ccccc4)NC(=O)[C@H](Cc4c[nH]cn4)NC(=O)CCCc4ccccc4)C(N)=O)C3=O)c3ccc(S(=O)(=O)O)cc3C2(C)C)C(C)(C)c2cc(S(=O)(=O)[O-])ccc21 (stereo partly shown) [MC1RL-Cy5]
A375/MC1R cells
  binding and uptake of probe after blocking with NDP-α-MSH: No binding or uptake; also recorded: completely blocked
B16F10 cells; B16F10 cells pre-incubated with unlabeled NDP-α-MSH before probe
  probe uptake by B16F10 cells after blocking with NDP-α-MSH: blocking of probe-uptake was also observed; also recorded: completely blocked
B16F10 cells; melanotic B16F10 cells with endogenous MC1R, 15 nM probe, 5 min time-point
  probe uptake by B16F10 cells: Probe uptake was also observed; also recorded: internalization of probe into the cells

## CC1(C)C(=CC=C2CCCC(C=CC3=[N+](CCCCS(=O)(=O)O)c4ccc(S(=O)(=O)[O-])cc4C3(C)C)=C2Oc2ccc(S(=O)(=O)O)cc2)N(CCCCCC(=O)NCCN2C(=O)CC(SCCC(=O)NCCCC[C@H](NC(=O)CNC(=O)[C@H](Cc3c[nH]c4ccccc34)NC(=O)[C@H](CCCNC(=N)N)NC(=O)[C@@H](Cc3ccccc3)NC(=O)[C@H](Cc3c[nH]cn3)NC(=O)CCCc3ccccc3)C(N)=O)C2=O)c2ccc(S(=O)(=O)O)cc21 (stereo partly drawn) [MC1RL-800, 4-phenylbutyryl-His-DPhe-Arg-Trp-Gly-Lys(Mpr-IRDye800CW)-NH2]
[1]
  tumor uptake with co-injection of excess NDP-α-MSH peptide (in words): significantly blocked
B16F10 xenograft tumors
  fluorescence detection in B16F10 tumors with the Optix MX3 imaging system: not detectable
